Screening results from PubChem.
In the library only some 2% were active in any assay of this set; here they are far more common.
Hck Nef HTS – blocks Nef-activated human Hck kinase. Recombinant Hck-YEEI plus Nef, Z-Lyte FRET kinase assay. inhibition, % at 20 µM. 0.68% of 220,000 active. AID 463187;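 active = Hck-Nef kinase inhibition above about 50%, limit read from the data; inactive = inhibition below that limit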;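 also: 0% = DMSO with Hck plus Nef and 100% = Hck alone without Nef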
Diaph act CS – counter-screen for diaphorase-based assays: diaphorase activators and chemical reducers; activation factor at 20 µM; 0.005% of 190,000 active; Diaphorase/resazurin coupled assay, resorufin fluorescence, 16 min; hits give high values; 1 = vehicle wells, 0 = NADH-free wells;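 active = diaphorase activity raised at least twofold by the compound at 20 µM; inactive = activation factor below 2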
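Assay system: bacterial diaphorase enzyme (C. kluyveri) / Input: enzyme 0.07 U/mL final / Medium: 50 mM HEPES pH 7.4 with 4.542 mM MgCl2, 0.005% Tween 20 / Doses: single compound dose of 20 µM, 1% DMSO final / Incubation: 16 min enzyme reaction, ambient temperature / Signal: fluorescence, excitation 544 nm and emission 590 nm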
p47phox inh – p47phox (human) inhibition; 0.53% of 220,000 active; inhibition, % at 24.7 µM; P14598; AID 1274; p47phox/p22phox peptide binding, fluorescence polarization, 2 h;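 also: 0% = p47phox with labelled peptide and 100% = labelled peptide alone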
Target sequence (P14598 whole entry, looked up): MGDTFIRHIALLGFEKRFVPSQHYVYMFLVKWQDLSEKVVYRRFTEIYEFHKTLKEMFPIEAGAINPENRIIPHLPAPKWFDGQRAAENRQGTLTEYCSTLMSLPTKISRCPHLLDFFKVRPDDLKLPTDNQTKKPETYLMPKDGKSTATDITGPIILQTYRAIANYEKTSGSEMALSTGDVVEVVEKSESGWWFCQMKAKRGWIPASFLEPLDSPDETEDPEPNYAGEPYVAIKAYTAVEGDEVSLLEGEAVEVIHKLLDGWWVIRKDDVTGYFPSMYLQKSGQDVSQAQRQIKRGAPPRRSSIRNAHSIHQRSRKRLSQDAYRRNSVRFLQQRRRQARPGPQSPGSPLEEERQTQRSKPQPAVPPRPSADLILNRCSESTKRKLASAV
eIF4E-4G inh – eIF4E/eIF4G interaction inhibition in translation initiation | P63073+Q04637 | TR-FRET eIF4E-eIF4GI(517-606) binding, 2 h | inhibition, % at 21.7 µM | 0.37% of 220,000 active | AID 782;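 also: 0% = full FRET control wells and 100% = background wells lacking eIF4GI fragment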
14-3-3 Bad inh – disrupts binding of bovine 14-3-3 zeta to phospho-Bad peptide; TR-FRET 14-3-3zeta/Dy647-pBad peptide displacement, 1 h; inhibition, % at 21.7 µM; 0.71% of 220,000 active; P63103;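 active = inhibition above about 70%, limit read from the data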;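 also: 0% = full 14-3-3 plus peptide FRET controls and 100% = background without 14-3-3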
Hck Nef conf – Hck-Nef kinase inhibition, confirmation | shares compounds with Hck Nef HTS | Recombinant Hck-YEEI:Nef, Z-Lyte FRET kinase assay | calls only at 10 µM | 28% of 1,300 active | AID 463188;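 active = average inhibition of at least 50%, with Z-scores no higher than 3 in both the phospho-tyrosine peptide and fluorescence counterscreens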
* marks the source's active call; other numbers are inactive results; i = inactive; / = no result shown; + = active, no number; [ ] = remark or other dose.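 The calls were made as follows, unless noted: active = inhibition above about 30% (limit read from the data); inactive = the rest.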

SMILES	Hck Nef HTS	Diaph act CS	p47phox inh	eIF4E-4G inh	14-3-3 Bad inh	Hck Nef conf
Cc1ccccc1OCC(=O)NCCC1=CCCCC1	2	1	-4	6	82*	/
CCOC(=O)Cn1c(C)[n+](CC(=O)c2ccccc2)c2ccccc21	11	/	-4	2	-13	/
CCCCN(C(=O)Cn1ncc(Cl)c(Cl)c1=O)c1c(N)n(CC(C)C)c(=O)[nH]c1=O	66*	/	-9	12	13	+
O=C(O)c1ccc2c(c1)C(=O)N(c1nccs1)C2=O	-23	/	-2	4	-1	/
CCn1c(C)nc2cc(C(=O)N/N=C(\C)c3ccc(OC)cc3O)ccc21	-39	0.8	-6	-1	-6	/
Cc1cc(O)c2/c(=N\N)c(-c3csc(C)n3)coc2c1	10	/	-10	-10	6	/
C[C@H](NC(=O)OC(C)(C)C)C(=O)N/N=C/c1ccc2nccnc2c1	12	/	4	1	1	/
CCCCOc1ccc(-c2nnc(N)s2)cc1	78*	0.8	-12	3	1	+
Cc1ccccc1C(=O)Nc1nc(-c2cccnc2)cs1	51*	/	-7	14	14	+
CCOC(=O)c1sc2nc(-c3ccccc3)ccc2c1N	0	1	-15	-2	2	/
O=C(Nc1ccc(Br)c2ccccc12)c1ccc2ccccc2c1O	9	/	-7	0	-1	/
Cc1ccn(C)c(=N)c1	1	/	-6	-1	6	/
Cc1ccc(S(=O)(=O)Cn2nnnc2C(c2ccc(F)cc2)N2CCCCC2)cc1 (configuration not stated)	0	0.7	0	4	-6	/
O=C1NN(c2ccccc2)C(=O)/C1=C/c1coc2ccccc2c1=O	88*	0.9	18	-1	24	+
CC(C)c1nc2sc3c(SCC(N)=O)ncnc3c2c2c1CCC2	2	/	-24	-51	-42	/
CC(=O)N1CC(=O)N(Cc2ccccc2)/C(=C/c2ccccc2)C1=O	19	1.1	134*	2	1	/
Cc1ccc(S(=O)(=O)CCSc2n[nH]c(=O)n2-c2ccc3c(c2)OCCO3)cc1	17	/	-7	-2	1	/
C=CCOc1ccc(/C=C2\SC(=S)N(C(C(=O)O)c3ccccc3)C2=O)cc1 (configuration not stated)	51*	/	-27	-1	26	+
O=C(NCc1ccc(Cl)cc1)c1ccc(CNc2c(N3CCCC3)c(=O)c2=O)cc1	21	/	-5	57*	-3	/
Cc1cc(Br)ccc1OCCCCN1CCCCC1	15	0.9	48*	-2	27	/
CCN1C(=O)/C(=C/c2nc3ccccc3c(=O)[nH]2)c2ccccc21	10	0.9	39*	0	40	/
Cc1ccc(CNS(=O)(=O)c2ccc3c(c2)CCN3C(=O)CCCC(=O)O)cc1	0	0.9	0	-3	-2	/
CNC(=S)NNC(=O)CNc1ccc(C)c(Cl)c1	21	1	+	0	-16	/
O=C(N/N=C\c1ccc(F)cc1)c1ccc(Cn2cc(Br)c([N+](=O)[O-])n2)o1	62*	0.9	-5	21	18	+
COc1ccc(OC)c(N=c2ssnc2Cl)c1	-3	0.7	12	-2	62	/
SMILES	Hck Nef HTS	Diaph act CS	p47phox inh	eIF4E-4G inh	14-3-3 Bad inh	Hck Nef conf
Cc1nn2c(COc3ccc(NC(=O)C(C)C)cc3)nnc2c2ccccc12	9	1	-7	0	85*	/
COc1cc(CNc2ncnc3c2[nH]c2ccc(C)cc23)cc(OC)c1	19	/	-27	1	5	/
O=S(=O)(O)c1cccc(N=Nc2c(O)ccc3ccccc23)c1	85*	/	-108	-6	2	+
Clc1nc(Cl)nc(N(c2ccccc2)c2ccccc2)n1	4	1	3	19	5	/
O=C(c1ccco1)N1CCN(C(c2ccccc2)c2nnnn2Cc2cccs2)CC1 (configuration not stated)	0	0.9	-7	1	55	/
O=C(NCc1ccc2c(c1)OCO2)C1CCCN1S(=O)(=O)c1ccc(Cl)cc1 (configuration not stated)	13	0.9	-6	3	5	/
